The source made the active and inactive calls. No cut-off for these calls is given here.
Assays:
[1] = Inhibition of H+/K+ATPase in pig gastric microsomes assessed as liberation of inorganic phosphate from ATP hydrolysis after 30 mins; parameters: species or system Sus scrofa, Stomach, Microsome
How it was run: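 Porcine gastric mucosal microsomes (Ficoll-interface fraction, stored at -80 C) in 50 mmol/L HEPES-Tris pH 6.5 with 5 mmol/L MgCl2, valinomycin, ±10 mmol/L KCl. Preincubated with compound at 37 C for 30 min, then started by adding 2 mmol/L ATP solution. Stopped with malachite green; Pi read at 620 nm. K+-dependent activity from ± K+ difference; IC50 by sigmoidal dose-response fit.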

Rattus norvegicus [2] = assay: Inhibition of histamine-induced gastric acid secretion in Jcl:Sprague-Dawley rat at 1 mg/kg, iv administered 3 mins before histamine challenge measured after 3 hrs relative to control; format: functional; conditions: Stomach
How it was run: (§1)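 Seven-week-old male SD rats, fasted 24 h with free water, anesthetized with urethane 1.2 g/kg ip and pylorus-ligated. Drug or vehicle given iv just after ligation; histamine 2HCl 30 mg/kg sc 3 min later. After 3 h, gastric contents were centrifuged and titrated to pH 7.0 with 0.1 mol/L NaOH. Total 3 h acid output compared with vehicle.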

[3] = Inhibition of Na+/K+ ATPase in pig cerebral cortex; format: tissue-based, Sus scrofa
How it was run: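 Otherwise run as the gastric H+,K+-ATPase assay: compound preincubation at 37 C for 30 min, ATP-started reaction, malachite green phosphate read-out at 620 nm.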

Rattus norvegicus [4] = assay: Inhibition of histamine-induced gastric acid secretion in Jcl:Sprague-Dawley rat at 10 mg/kg, iv administered 3 mins before histamine challenge measured after 3 hrs relative to control; format: functional; conditions: Stomach; how it was run: as §1
Canis familiaris [5] = assay: Inhibition of histamine-stimulated gastric acid secretion in heidenhain pouch dog at 1 mg/kg, po prestimulated with histamine 1 day before compound treatment and 1, 3, 6 and 24 hrs post compound treatment measured every 30 mins for 3 times; format: functional, organism-based; parameters: dose 1 mg/kg; conditions: Canis lupus familiaris, Stomach
How it was run: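 Dogs dosed orally in a blinded design (0.2 mL/kg), with vehicle controls. Histamine 2HCl injected sc. Pouch gastric juice collected as three consecutive 30 min periods after each histamine dose. Volume measured, and acid titrated to pH 7.0 with 0.1 mol/L NaOH. Total 90 min acid output at each time expressed as % of pre-dosing value.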

Sus scrofa [6] = organism: Sus scrofa; assay: Reversible inhibition of H+/K+ATPase in pig gastric microsomes assessed as liberation of inorganic phosphate from ATP hydrolysis at 0.1 uM incubated for 20 mins measured after compound washout; conditions: Stomach, Microsome
How it was run: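 Gastric microsomes incubated with compound (1% DMSO final) at 37 C for 30 min in 50 mmol/L HEPES-Tris pH 6.5, 5 mmol/L MgCl2, 10 mmol/L KCl. Activity measured on an aliquot and on the remainder after washout (30 kDa ultrafiltration, resuspended compound-free). Reaction started with 2 mmol/L ATP, run at 37 C for 20 min; malachite green phosphate read-out; % of 1% DMSO vehicle, n = 2.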

Sus scrofa [7] = organism: Sus scrofa; assay: Competitive inhibition of H+/K+ATPase in pig gastric microsomes by Lineweaver-Burk plot analysis; conditions: Stomach, Microsome
Canis familiaris [8] = assay: Inhibition of histamine-stimulated gastric acid secretion in heidenhain pouch dog at 1 mg/kg, po prestimulated with histamine 1 day before compound treatment and 1, 3, 6 and 24 hrs post compound treatment measured after 24 hrs; format: functional, organism-based; parameters: dose 1 mg/kg; conditions: Canis lupus familiaris, Stomach
How it was run: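 Heidenhain pouch dogs dosed orally (0.2 mL/kg), blinded. Histamine 2HCl given sc 1 day before and at 1, 3, 6 and 24 h post-dose. Pouch juice collected over three consecutive 30 min periods and titrated to pH 7.0 with 0.1 mol/L NaOH. 90 min acid output expressed as % of the pre-dosing value.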

Row | Compound | IC50 [1] [µM] | inhibition in vivo at 1 mg/kg (Rattus norvegicus [2]) [%] | also measured
1 | CNCc1cc(-c2ccccc2)n(C(=O)c2ccccc2)c1 | > 10 | – | –
2 | CNCc1cc(-c2ccccc2)n(S(=O)(=O)c2ccccc2)c1Cl | 0.04 | 49 | IC50 [3]: > 10 µM
3 | CNCc1cc(-c2ccccc2)n(S(=O)(=O)c2ccccc2)c1 | 0.0094 | 96 | IC50 [3]: > 10 µM
4 | CNCc1cn(S(=O)(=O)c2ccccc2)c(-c2ccccc2)c1C | 0.029 | 95 | IC50 [3]: > 10 µM
5 | CCCCS(=O)(=O)n1cc(CNC)cc1-c1ccccc1 | 0.83 | – | –
6 | COCc1cc(-c2ccccc2)n(S(=O)(=O)c2ccc(C)cc2)c1 | > 10 | – | inhibition in vivo at 10 mg/kg (Rattus norvegicus [4]): -3%
7 | CCNCc1cc(-c2ccccc2)n(S(=O)(=O)c2ccc(C)cc2)c1 | 0.65 | – | inhibition in vivo at 10 mg/kg (Rattus norvegicus [4]): 53%
8 | CNCc1cc(C2CC2)n(S(=O)(=O)c2ccccc2)c1 | 1.5 | – | –
9 | CCCCc1cc(CNC)cn1S(=O)(=O)c1ccccc1 | 0.25 | -8 | –
10 | CCNCc1cc(-c2ccc3c(c2)OCO3)n(S(=O)(=O)c2ccc(C)cc2)c1 | 0.54 | – | inhibition in vivo at 10 mg/kg (Rattus norvegicus [4]): 39%
11 | CNCc1cc(-c2ccccc2)n(Cc2ccccc2)c1 | 0.51 | – | inhibition in vivo at 10 mg/kg (Rattus norvegicus [4]): 84%
12 | CNC(C)c1cc(-c2ccccc2)n(S(=O)(=O)c2ccc(C(F)(F)F)cc2)c1 (stereo unspecified) | 2.3 | -4 | –
13 | Cc1c(OCC(F)(F)F)ccnc1C[S+]([O-])c1nc2ccccc2[nH]1 (stereo unspecified) | – | – | inhibition (Canis familiaris [5]): Active
14 | CNCc1cc(-c2ccccc2)n(S(=O)(=O)c2ccccc2)c1C | 0.025 | 77 | IC50 [3]: > 10 µM
15 | CNCc1cc(-c2ccccc2)n(S(=O)(=O)c2ccc(C(F)(F)F)cc2)c1 | 0.11 | 73 | –
16 | CNCc1cc(-c2ccccc2)n(S(=O)(=O)c2ccc(C)cc2)c1 | 0.055 | 66 | IC50 [3]: > 10 µM; inhibition (Sus scrofa [6]): Active; inhibition (Sus scrofa [7]): Active
17 | CNCc1cc(-c2ccccc2)n(S(C)(=O)=O)c1 | > 10 | – | inhibition in vivo at 10 mg/kg (Rattus norvegicus [4]): 27%
18 | CN(C)Cc1cc(-c2ccccc2)n(S(=O)(=O)c2ccc(C(F)(F)F)cc2)c1 | 0.71 | – | inhibition in vivo at 10 mg/kg (Rattus norvegicus [4]): 59%
19 | CNCc1cc(-c2ccccc2)n(S(=O)(=O)c2ccc(OC)cc2)c1 | 0.03 | 95 | inhibition (Canis familiaris [8]): Active; IC50 [3]: > 10 µM; inhibition (Canis familiaris [5]): Active
20 | Cc1ccc(S(=O)(=O)n2cc(CN)cc2-c2ccccc2)cc1 | 0.86 | – | –
21 | Cc1ccc(S(=O)(=O)n2cc(C(N)=O)cc2-c2ccccc2)cc1 | > 10 | – | –

— ChEMBL document CHEMBL2034820, “Discovery, synthesis, and biological evaluation of novel pyrrole derivatives as highly selective potassium-competitive acid blockers” (Bioorg Med Chem, 2012)
